We go through twelve compounds from ChEMBL document CHEMBL4219056 (Bioorg Med Chem, 2018).

In data set [1] the target is Free fatty acid receptor 1 (Homo sapiens, UniProt O14842). As to the kind of experiment: Agonist activity at human FFA1 expressed in CHO cells assessed as increase in intracellular Ca2+ flux by Fluo-4 dye based FLIPR assay. In kind it is functional, cell-based. The gist of the method:
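Stable human FFA1 CHO cells were seeded at 15 K cells/well and held 16 h at 37 °C in 5% CO2, then washed with HBSS. Ca2+ flux was read after graded compound addition. Response was scaled between vehicle and 10 µM γ-linolenic acid. EC50 is the mean of three independent determinations.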

The nature of data set [2]: Lipophilicity, log D of the compound at 100 uM at pH 7.4 after 24 hrs by HPLC method. In kind it is physicochemical. The conditions noted are these: buffer. The method, boiled down: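 Shake-flask method: 10 mM DMSO stock was added to equal volumes of 0.01 M phosphate buffer pH 7.4 and 1-octanol, giving 100 µM final. Vials were shaken 24 h at 700 rpm, then left 1 h to separate. The octanol phase was diluted ×10 and both phases were run on HPLC. Injections were in duplicate; three independent experiments were run.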

Data set [3] relates to Mus musculus. Nature of the data set: Antidiabetic activity in ICR mouse assessed as reduction in blood glucose AUC (0 to 120 mins) at 40 mg/kg, po dosed 30 minutes prior to glucose challenge by OGTT relative to control. In kind it is functional. On the set-up: scale not given: the % may be the effect or the level left. The gist of the method:
(§1)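 Fasting male ICR mice (10 weeks, 18-22 g) got a single oral dose in 0.5% carboxymethyl cellulose. Oral glucose (30% solution, 3 g/kg) followed 30 min later. Blood glucose was sampled at -30, 0, 15, 30, 60 and 120 min.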

Data set [4] is described as follows: Plasma clearance in fasted Sprague-Dawley rat at 3 mg/kg, po administered as single dose measured up to 24 hrs by LC-PDA-MS/MS analysis. The format is ADME, organism-based. The method, boiled down:
(§2)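 Male SD rats (8 weeks, 180-200 g) were fasted 12 h and dosed once orally at 3 mg/kg, suspended in 0.5% methylcellulose, n = 4 per group. Tail-vein blood was drawn at 5, 15, 30 and 45 min and at 1, 2, 4, 6, 8, 12, 18 and 24 h. Plasma was stored at -20 °C. Methanol precipitation with internal standard preceded LC-PDA-MS/MS. Values are mean ± SD.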

Data set [5] can be described thus: Cmax in fasted Sprague-Dawley rat at 3 mg/kg, po administered as single dose by LC-PDA-MS/MS analysis. The note with it: in vivo. The format is ADME, organism-based. On the set-up: dose 3 mg/kg, route oral. The gist of the method:
as §2

Data set [6] in a line: AUC (0 to 24 hrs) in fasted Sprague-Dawley rat at 3 mg/kg, po administered as single dose by LC-PDA-MS/MS analysis. In kind it is ADME, organism-based. On the set-up: dose 3 mg/kg, time < 24 hr, route oral. The note with it: in vivo. The gist of the method: as §2
A short description of data set [7]: Half life in fasted Sprague-Dawley rat at 3 mg/kg, po administered as single dose by LC-PDA-MS/MS analysis. In kind it is ADME, organism-based. The conditions noted are these: in vivo. The method, boiled down: as §2
Data set [8] concerns Mus musculus. Nature of the data set: Antidiabetic activity in ICR mouse assessed as reduction in blood glucose AUC (0 to 120 mins) at 20 mg/kg, po dosed 30 minutes prior to glucose challenge by OGTT relative to control. In kind it is functional. On the set-up: scale not given: the % may be the effect or the level left. The method, boiled down: as §1

Calls of active or inactive are those of the source. No cut-off for these calls is given here.

Free fatty acid receptor 1, sequence (O14842 whole entry): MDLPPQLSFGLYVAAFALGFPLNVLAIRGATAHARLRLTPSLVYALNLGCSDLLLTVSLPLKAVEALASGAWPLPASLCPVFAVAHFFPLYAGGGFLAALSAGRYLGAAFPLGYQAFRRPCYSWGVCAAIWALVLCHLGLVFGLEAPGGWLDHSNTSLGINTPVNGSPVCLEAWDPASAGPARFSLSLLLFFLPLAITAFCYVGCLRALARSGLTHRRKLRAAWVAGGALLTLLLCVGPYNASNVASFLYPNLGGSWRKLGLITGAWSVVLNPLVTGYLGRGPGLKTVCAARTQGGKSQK

`Cc1ccc(-c2c(C)noc2C)cc1COc1ccc2c(c1)OCC2CC(=O)O` (stereo unspecified): the EC50 in data set [1] worked out at 53.7 nM. This compound also yielded a logD at 24 h, 100 µM in data set [2] of 2.07.

As to `[2H]C([2H])(Cc1ccc(OCc2cccc(-c3c(C)noc3C)c2)cc1F)C(=O)O`, in data set [1], the EC50 stood at 45.7 nM.

`Cc1ccsc1-c1cccc(COc2ccc3c(c2)OCC3CC(=O)O)c1` (stereo unspecified): in data set [1], the EC50 came out at 157 nM.

`Cc1noc(C)c1-c1cc(COc2ccc3c(c2)OC[C@H]3CC(=O)O)ccc1Cl`: the EC50 in data set [1] was 7.9 nM. The logD at 24 h, 100 µM in data set [2] came out at 1.93. Further, the Activity in the data set on Mus musculus [3] was 26.2%. Besides, in data set [4], the CL/F was 0.308 mL/min/kg. This compound returned a Cmax in data set [5] of 14100 ng/mL. Moreover, the AUC(0-t) at 24 h in data set [6] is 142 µg·h/mL. In data set [7], the half-life is 4.65 h.

In the case of `Cc1noc(C)c1-c1ccc(Cl)c(COc2ccc3c(c2)OCC3CC(=O)O)c1` (stereo unspecified), in data set [1], the EC50 stood at 39.7 nM. In addition, the logD at 24 h, 100 µM in data set [2] is 2.13. The result in the data set with Mus musculus [3] was Active.

In the case of `[2H]C([2H])(Cc1ccc(OCc2cccc(-c3c(C)noc3C)c2)cc1)C(=O)O`, the EC50 in data set [1] is 38.4 nM. This compound registered a logD at 24 h, 100 µM in data set [2] of 1.83.

Consider `Cc1cc(OCCCS(C)(=O)=O)cc(C)c1-c1cccc(COc2ccc3c(c2)OC[C@H]3CC(=O)O)c1`, for which the Activity in the data set with Mus musculus [8] turned out to be 37.5%. The compound further had an apparent clearance CL/F in data set [4] of 0.618 mL/min/kg. In data set [5], this compound had a Cmax of 6460 ng/mL. In addition, the AUC(0-t) at 24 h in data set [6] was 79.5 µg·h/mL. In addition, the half-life in data set [7] was 4.29 h.

On to `Cc1noc(C)c1-c1cc(COc2ccc3c(c2)OCC3CC(=O)O)ccc1Cl` (stereo unspecified), for which the EC50 in data set [1] was 18.6 nM. The compound further registered a logD at 24 h, 100 µM in data set [2] of 1.96. In the data set with Mus musculus [3], the result was Active.

For the compound `Cc1nn(C)c(C)c1-c1cccc(COc2ccc3c(c2)OCC3CC(=O)O)c1` (stereo unspecified), the EC50 in data set [1] is 104 nM.

With `Cc1noc(C)c1-c1cccc(COc2ccc3c(c2)OCC3CC(=O)O)c1` (stereo unspecified), in data set [1], the EC50 stood at 27.5 nM. This compound also registered a logD at 24 h, 100 µM in data set [2] of 1.57. The outcome with Mus musculus [3] was Active.

Take `Cc1noc(C)c1-c1cccc(COc2ccc(CCC(=O)O)cc2)c1`: the outcome with Mus musculus [3] (tested as the 2H-labelled form) was Active.

`Cc1ccc(C)n1-c1cccc(COc2ccc3c(c2)OCC3CC(=O)O)c1` (stereo unspecified): the EC50 in data set [1] stood at 53.6 nM. The compound further gave a logD at 24 h, 100 µM in data set [2] of 3.95.

In general, EC50 refers to the concentration at which the effect is half-maximal. For orientation: logD means lipophilicity at a set pH, counting ionised and neutral species. The CL/F is clearance divided by bioavailability, as obtained after extravascular dosing. Broadly, the Cmax is the peak of the concentration-time curve. The term AUC(0-t) denotes exposure summed from dosing to a finite time, without extrapolation to infinity. Broadly, the half-life is how long it takes for the measured level to halve.
